Results as given in ChEMBL document CHEMBL1122866, “3-Phenyl-1-indanamines. Potential antidepressant activity and potent inhibition of dopamine, norepinephrine, and serotonin uptake” (J Med Chem, 1985).
Several values for one entry are separate records, joined by “and”; a condition that tells them apart may be missing. Equal entries are not always repeated.

Assays:
Type in all cases: functional
Mus musculus [1] = species on record: Mus musculus; assay: Antagonistic activity against 5-HTP induced potentiation in mice
Procedure, shortened: (§1)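 Mice dosed intraperitoneally; the result is reported as the ED50 in μmol/kg with a range in parentheses. Test compounds are racemates of >95% isomeric purity by TLC.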

[2] = target: Sodium-dependent dopamine transporter (Rattus norvegicus, UniProt P23977); assay: Inhibition of dopamine uptake in rat synaptosomal fraction
Sequence of Sodium-dependent dopamine transporter (P23977 whole entry): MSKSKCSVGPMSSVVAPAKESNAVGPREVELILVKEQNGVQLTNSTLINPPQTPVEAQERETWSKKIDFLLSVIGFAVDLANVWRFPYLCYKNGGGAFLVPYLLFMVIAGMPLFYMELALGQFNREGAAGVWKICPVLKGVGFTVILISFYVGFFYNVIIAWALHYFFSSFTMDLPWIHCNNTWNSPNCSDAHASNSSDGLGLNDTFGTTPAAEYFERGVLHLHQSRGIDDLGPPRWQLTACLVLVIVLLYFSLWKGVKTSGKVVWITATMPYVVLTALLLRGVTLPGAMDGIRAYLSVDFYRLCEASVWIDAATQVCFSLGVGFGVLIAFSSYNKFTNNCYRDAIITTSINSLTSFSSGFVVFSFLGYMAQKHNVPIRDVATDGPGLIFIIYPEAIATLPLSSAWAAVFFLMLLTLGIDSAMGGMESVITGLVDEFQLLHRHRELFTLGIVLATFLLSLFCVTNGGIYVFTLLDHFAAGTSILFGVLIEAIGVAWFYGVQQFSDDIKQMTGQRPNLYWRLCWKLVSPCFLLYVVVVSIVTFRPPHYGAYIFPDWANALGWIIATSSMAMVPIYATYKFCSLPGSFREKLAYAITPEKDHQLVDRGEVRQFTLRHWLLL

Mus musculus [3] = species on record: Mus musculus; assay: Antagonistic activity against tetrabenazine-induced ptosis in mice.; procedure, shortened: as §1
[4] = target: Norepinephrine transporter (Rattus norvegicus, UniProt Q9WTR4); assay: Inhibition of noradrenaline uptake in rat synaptosomal fraction
Sequence of Norepinephrine transporter (Q9WTR4 whole entry): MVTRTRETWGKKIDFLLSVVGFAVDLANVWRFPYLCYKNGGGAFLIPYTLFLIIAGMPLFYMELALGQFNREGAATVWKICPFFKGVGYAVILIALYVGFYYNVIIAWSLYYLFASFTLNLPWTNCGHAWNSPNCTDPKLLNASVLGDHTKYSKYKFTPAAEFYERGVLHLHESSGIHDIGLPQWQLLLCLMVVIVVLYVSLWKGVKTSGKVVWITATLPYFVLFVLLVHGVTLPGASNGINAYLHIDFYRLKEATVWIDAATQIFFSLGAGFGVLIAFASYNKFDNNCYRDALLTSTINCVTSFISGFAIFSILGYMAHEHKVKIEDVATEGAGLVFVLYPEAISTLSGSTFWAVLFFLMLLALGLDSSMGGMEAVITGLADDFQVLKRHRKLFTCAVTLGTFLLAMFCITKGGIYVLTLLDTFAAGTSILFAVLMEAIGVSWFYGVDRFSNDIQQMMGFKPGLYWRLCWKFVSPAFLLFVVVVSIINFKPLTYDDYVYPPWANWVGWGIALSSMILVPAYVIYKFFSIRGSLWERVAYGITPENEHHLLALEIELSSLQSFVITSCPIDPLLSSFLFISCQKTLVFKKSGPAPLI
Procedure, shortened: (§2)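 Synaptosomal uptake of DA, NE or 5-HT measured. The IC50 is in nM and is the mean of at least two determinations, each using five test concentrations in triplicate.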

[5] = target: Sodium-dependent serotonin transporter (Rattus norvegicus, UniProt P31652); assay: Inhibition of 5-HT uptake in rat synaptosomal fraction; procedure, shortened: as §2
Sequence of Sodium-dependent serotonin transporter (P31652 whole entry): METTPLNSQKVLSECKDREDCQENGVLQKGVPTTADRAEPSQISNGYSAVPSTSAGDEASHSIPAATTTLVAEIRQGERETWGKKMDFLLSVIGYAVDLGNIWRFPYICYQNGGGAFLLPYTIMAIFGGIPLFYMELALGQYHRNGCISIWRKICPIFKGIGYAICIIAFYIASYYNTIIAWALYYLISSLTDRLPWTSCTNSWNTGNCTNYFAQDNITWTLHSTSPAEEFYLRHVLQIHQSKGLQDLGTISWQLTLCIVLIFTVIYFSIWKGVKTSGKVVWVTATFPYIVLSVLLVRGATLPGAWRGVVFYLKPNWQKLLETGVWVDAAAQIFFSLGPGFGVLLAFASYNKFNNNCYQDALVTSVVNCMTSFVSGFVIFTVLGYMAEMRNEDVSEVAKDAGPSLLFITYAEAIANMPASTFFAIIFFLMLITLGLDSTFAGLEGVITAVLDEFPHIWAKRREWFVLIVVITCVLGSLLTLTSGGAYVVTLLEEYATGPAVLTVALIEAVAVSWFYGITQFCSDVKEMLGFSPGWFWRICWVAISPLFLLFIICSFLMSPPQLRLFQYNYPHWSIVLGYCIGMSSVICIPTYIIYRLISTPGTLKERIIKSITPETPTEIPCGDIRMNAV

| SMILES | ED50 (Mus musculus [1]) | also measured |
| --- | --- | --- |
| CCNC1CC(c2ccc(Cl)c(Cl)c2)c2ccccc21 (stereo in doubt; 83) | 26 µmol/kg | – |
| CNC1CC(c2ccc(Cl)c(Cl)c2)c2ccc(O)cc21 (stereo in doubt; 54) | > 128 µmol/kg | – |
| CNC1CC(c2ccc(Br)cc2)c2ccccc21 (stereo in doubt; 36) | 8.8 µmol/kg | – |
| CCCN(CCC)C1CC(c2ccc(Cl)c(Cl)c2)c2ccccc21 (stereo in doubt; 90) | > 100 µmol/kg | – |
| CCCN(CCC)C1CC(c2ccc(Cl)c(Cl)c2)c2ccccc21 (stereo in doubt; 89) | > 100 µmol/kg | – |
| Clc1ccc(C2CC(N3CCCC3)c3ccccc32)cc1Cl (stereo in doubt; 97) [listing 1 of 2 here] | > 108 µmol/kg | – |
| CN(C)C1CC(c2ccc(F)cc2)c2ccc(C(F)(F)F)cc21 (stereo in doubt; 57) | 123 µmol/kg | – |
| CN(C)C1CC(c2ccc(F)cc2)c2ccccc21 (stereo in doubt; 61) | 25 µmol/kg | – |
| CN(C)C1CC(c2ccc(F)cc2)c2ccc(C(F)(F)F)cc21 (stereo in doubt; 82) | 101 µmol/kg | – |
| CN1CCN(C2CC(c3ccc(Cl)c(Cl)c3)c3ccccc32)CC1 (single isomer, unassigned; (+)-101) [listing 1 of 2 here] | – | IC50 [2]: 340 nM; ED50 (Mus musculus [3]): >91 µmol/kg |
| CN1CCN(C2CC(c3ccc(Cl)c(Cl)c3)c3ccccc32)CC1 (single isomer, unassigned; (+)-101) [listing 2 of 2 here] | > 91 µmol/kg | – |
| CCCNC1CC(c2ccc(Cl)c(Cl)c2)c2ccccc21 (stereo in doubt; 87) | 87 µmol/kg | – |
| CNC1CC(c2ccc(Cl)cc2Cl)c2ccccc21 (stereo in doubt; 48) | 67 µmol/kg | – |
| CN(C)C1CC(c2ccc(F)c(F)c2)c2ccccc21 (configuration not stated) | 73 µmol/kg and 42 µmol/kg | – |
| Clc1ccc(C2CC(NCc3ccccc3)c3ccccc32)cc1Cl (stereo in doubt; 94) | 207 µmol/kg | – |
| CN(C)C1CC(c2ccc(F)c(Cl)c2)c2ccccc21.Cl (stereo in doubt; 44) | – | ED50 (Mus musculus [3]): 4.5 µmol/kg |
| Clc1ccc(C2CC(N3CCCCC3)c3ccccc32)cc1Cl (stereo in doubt; 99) [listing 1 of 2 here] | > 209 µmol/kg | – |
| CNC1CC(c2ccc(F)c(Cl)c2)c2ccccc21.Cl (stereo in doubt; 43) | – | ED50 (Mus musculus [3]): 12 µmol/kg |
| CN(C)C1CC(c2ccc(F)cc2)c2ccccc21.Cl (stereo in doubt; 61) | – | IC50 [4]: 24 nM; IC50 [5]: 6.2 nM; ED50 (Mus musculus [3]): 24 µmol/kg |
| CNC1CC(c2ccc(F)c(Cl)c2)c2ccccc21 (stereo in doubt; 70) | 30 µmol/kg | – |
| CCCNC1CC(c2ccc(Cl)c(Cl)c2)c2ccccc21 (stereo in doubt; 88) [listing 1 of 2 here] | – | ED50 (Mus musculus [3]; Mus musculus, read-out: ED50): > 112 µmol/kg |

| SMILES | ED50 (Mus musculus [1]) | also measured |
| --- | --- | --- |
| CNC1CC(c2ccc(F)cc2)c2ccccc21.Cl (stereo in doubt; 32) | – | IC50 [4]: 2.9 nM; IC50 [5]: 76 nM; ED50 (Mus musculus [3]): 19 µmol/kg |
| Clc1ccc(C2CC(N3CCCC3)c3ccccc32)cc1Cl (stereo in doubt; 98) [listing 1 of 2 here] | – | IC50 [2]: 32 nM; IC50 [4]: 27 nM; IC50 [5]: 3.1 nM |
| CN(C)C1CC(c2ccc(Cl)cc2Cl)c2ccccc21 (stereo in doubt; 49) | 19 µmol/kg | – |
| CN(C)C1CC(c2ccccc2)c2ccccc21 (stereo in doubt; 59) | > 36 µmol/kg | – |
| CN(C)C1CC(c2ccc(F)c(Cl)c2)c2ccccc21 (stereo in doubt; 71) | 51 µmol/kg | – |
| CN(C)C1CC(c2ccc(Cl)c(Cl)c2)c2ccccc21 (configuration not stated) [listing 1 of 2 here] | – | IC50 [2]: 28 nM; IC50 [4]: 24 nM; IC50 [5]: 0.64 nM |
| CCN(CC)C1CC(c2ccc(Cl)c(Cl)c2)c2ccccc21 (stereo in doubt; 85) | 19 µmol/kg | – |
| CN(C)C1CC(c2ccc(Cl)cc2Cl)c2ccccc21 (stereo in doubt; 75) [listing 1 of 2 here] | 19 µmol/kg | – |
| CN(C)C1CC(c2ccc(Cl)cc2)c2ccccc21 (stereo in doubt; 35) | 48 µmol/kg | – |
| CCN(CC)C1CC(c2ccc(Cl)c(Cl)c2)c2ccccc21 (stereo in doubt; 86) | 204 µmol/kg | – |
| CN(C)C1CC(c2ccc(Cl)c(Cl)c2)c2ccc(F)cc21 (stereo in doubt; 51) | 20 µmol/kg | – |
| CNC1CC(c2ccc(F)cc2)c2ccccc21 (stereo in doubt; 60) | 72 µmol/kg | – |
| CN1CCN(C2CC(c3ccc(Cl)c(Cl)c3)c3ccccc32)CC1 (single isomer, unassigned; (+)-102) [listing 1 of 2 here] | > 89 µmol/kg | – |
| CNC1CC(c2cccc(Cl)c2)c2ccccc21 (stereo in doubt; 66) | 124 µmol/kg | – |
| CN(C)C1CC(c2ccc(F)c(Cl)c2)c2ccccc21 (stereo in doubt; 44) | 37 µmol/kg | – |
| CN1CCN(C2CC(c3ccc(Cl)c(Cl)c3)c3ccccc32)CC1 (stereo in doubt; (-)-102) | > 89 µmol/kg | – |
| CCCN(CCC)C1CC(c2ccc(Cl)c(Cl)c2)c2ccccc21.Cl (stereo in doubt; 90) | – | IC50 [2]: 180 nM; ED50 (Mus musculus [3]): >100 µmol/kg |
| Clc1ccc(C2CC(N3CCCCC3)c3ccccc32)cc1Cl (stereo in doubt; 100) | > 209 µmol/kg | – |
| CCNC1CC(c2ccc(Cl)c(Cl)c2)c2ccccc21.Cl (stereo in doubt; 83) | – | IC50 [2]: 1.5 nM; IC50 [4]: 0.32 nM; IC50 [5]: 2.3 nM |
| CCCNC1CC(c2ccc(Cl)c(Cl)c2)c2ccccc21 (stereo in doubt; 88) [listing 2 of 2 here] | > 112 µmol/kg | – |
| CN1Cc2c(N)cccc2C(c2ccccc2)C1 (configuration not stated) | > 56 µmol/kg | – |

| SMILES | ED50 (Mus musculus [1]) | also measured |
| --- | --- | --- |
| CN1CCN(C2CC(c3ccc(Cl)c(Cl)c3)c3ccccc32)CC1 (single isomer, unassigned; (-)) | > 92 µmol/kg | – |
| CNC1CC(c2ccc(Cl)cc2)c2ccccc21 (configuration not stated) | 34 µmol/kg and 22 µmol/kg | – |
| CNC1CC(c2ccc(F)c(F)c2)c2ccccc21 (stereo in doubt; 68) | 63 µmol/kg | – |
| CNC1CC(c2ccc(Br)cc2)c2ccccc21 (stereo in doubt; 64) | 6.6 µmol/kg | – |
| CCNC1CC(c2ccc(Cl)c(Cl)c2)c2ccccc21 (stereo in doubt; 84) | 26 µmol/kg | – |
| CNC1CC(c2cccc(Cl)c2)c2ccccc21 (stereo in doubt; 39) | 92 µmol/kg | – |
| CNC1CC(c2ccc(F)c(F)c2)c2ccccc21 (stereo in doubt; 41) | 22 µmol/kg | – |
| CN(C)C1CC(c2ccc(F)c(Cl)c2)c2ccccc21.Cl (stereo in doubt; 71) | – | ED50 (Mus musculus [3]): 13 µmol/kg |
| CN(C)C1CC(c2ccc(F)cc2)c2ccc(F)cc21 (configuration not stated) [listing 1 of 2 here] | – | IC50 [4]: 90 nM; ED50 (Mus musculus [3]): >147 µmol/kg |
| Clc1ccc(C2CC(NCCc3ccccc3)c3ccccc32)cc1Cl (configuration not stated) [listing 1 of 2 here] | > 85 µmol/kg and 142 µmol/kg | – |
| CN(C)C1CC(c2cccc(Cl)c2)c2ccccc21 (stereo in doubt; 67) | 78 µmol/kg | – |
| CCNC1CC(c2ccc(Cl)c(Cl)c2)c2ccccc21.Cl (stereo in doubt; 84) | – | IC50 [4]: 49 nM; IC50 [5]: 1.6 nM |
| CNC1CC(c2ccc(Cl)c(Cl)c2)c2ccc(F)cc21 (stereo in doubt; 76) | 15 µmol/kg | – |
| Clc1ccc(C2CC(NCCc3ccccc3)c3ccccc32)cc1Cl (configuration not stated) [listing 2 of 2 here] | – | ED50 (Mus musculus [3]): >85 µmol/kg |
| Clc1ccc(C2CC(N3CCCC3)c3ccccc32)cc1Cl (stereo in doubt; 98) [listing 2 of 2 here] | 161 µmol/kg | – |
| CN(C)C1CC(c2ccc(Cl)c(Cl)c2)c2ccccc21 (configuration not stated) [listing 2 of 2 here] | 5 µmol/kg and 10 µmol/kg | – |
| CN(C)C1CC(c2ccc(F)cc2)c2ccc(C(F)(F)F)cc21.Cl (stereo in doubt; 82) | – | IC50 [4]: 350 nM; ED50 (Mus musculus [3]): >111 µmol/kg |
| CN(C)C1CC(c2ccc(Cl)c(Cl)c2)c2ccc(F)cc21 (stereo in doubt; 77) [listing 1 of 2 here] | 29 µmol/kg | – |
| CN(C)C1CC(c2ccccc2)c2ccccc21.Cl (stereo in doubt; 59) | – | IC50 [4]: 41 nM; ED50 (Mus musculus [3]): >143 µmol/kg |
| CN(C)C1CC(c2ccc(Cl)cc2Cl)c2ccccc21 (stereo in doubt; 75) [listing 2 of 2 here] | – | IC50 [4]: 34 nM; ED50 (Mus musculus [3]; Mus musculus, read-out: ED50): 23 µmol/kg |
| Clc1ccc(C2CC(N3CCCCC3)c3ccccc32)cc1Cl (stereo in doubt; 99) [listing 2 of 2 here] | – | IC50 [2]: 720 nM |

| SMILES | ED50 (Mus musculus [1]) | also measured |
| --- | --- | --- |
| CNC1CC(c2ccc(Cl)c(Cl)c2)c2ccc(F)cc21 (stereo in doubt; 50) | 27 µmol/kg | – |
| CN(C)C1CC(c2cccc(Cl)c2)c2ccccc21 (stereo in doubt; 40) | 43 µmol/kg | – |
| Clc1ccc(C2CC(NCc3ccccc3)c3ccccc32)cc1Cl (stereo in doubt; 93) | 47 µmol/kg | – |
| CN1CCN(C2CC(c3ccc(Cl)c(Cl)c3)c3ccccc32)CC1 (single isomer, unassigned; (+)-102) [listing 2 of 2 here] | – | IC50 [2]: 1700 nM |
| CNC1CC(c2ccc(F)cc2)c2ccccc21.Cl (stereo in doubt; 60) | – | IC50 [4]: 120 nM; IC50 [5]: 21 nM; ED50 (Mus musculus [3]): 79 µmol/kg |
| CN(C)C1CC(c2ccc(Cl)cc2)c2ccccc21 (stereo in doubt; 63) | 14 µmol/kg | – |
| CCN(CC)C1CC(c2ccc(Cl)c(Cl)c2)c2ccccc21.Cl (stereo in doubt; 86) | – | IC50 [4]: 13 nM; ED50 (Mus musculus [3]): >108 µmol/kg |
| CN1CCN(C2CC(c3ccc(Cl)c(Cl)c3)c3ccccc32)CC1 (stereo in doubt; 102) | > 89 µmol/kg | – |
| Cl.Clc1ccc(C2CC(NCCc3ccccc3)c3ccccc32)cc1Cl (configuration not stated) | – | ED50 (Mus musculus [3]): 33 µmol/kg |
| CN(C)C1CC(c2ccc(Cl)c(Cl)c2)c2ccc(F)cc21 (stereo in doubt; 77) [listing 2 of 2 here] | – | IC50 [2]: 31 nM; IC50 [4]: 3.7 nM; IC50 [5]: 2.5 nM |
| CN(C)C1CC(c2ccc(F)cc2)c2ccc(F)cc21 (configuration not stated) [listing 2 of 2 here] | > 29 µmol/kg and 21 µmol/kg | – |
| CN(C)C1CC(c2ccc(Br)cc2)c2ccccc21 (stereo in doubt; 37) | 8.4 µmol/kg | – |
| Clc1ccc(C2CC(N3CCCC3)c3ccccc32)cc1Cl (stereo in doubt; 97) [listing 2 of 2 here] | – | IC50 [2]: 320 nM; ED50 (Mus musculus [3]; Mus musculus, read-out: ED50): > 108 µmol/kg |
| CN(C)C1CC(c2ccc(Br)cc2)c2ccccc21 (stereo in doubt; 65) | 12 µmol/kg | – |
| CNC1CC(c2ccc(F)c(Cl)c2)c2ccccc21 (stereo in doubt; 43) | 47 µmol/kg | – |
| CNC1CC(c2ccc(F)c(Cl)c2)c2ccccc21.Cl (stereo in doubt; 70) | – | ED50 (Mus musculus [3]): 32 µmol/kg |
| CN(C)C1CC(c2ccccc2)c2ccccc21 (stereo in doubt; 31) | > 35 µmol/kg | – |
| CN(C)C1CC(c2ccc(F)cc2)c2ccccc21 (stereo in doubt; 33) | 45 µmol/kg | – |
| CNC1CC(c2ccc(Cl)cc2Cl)c2ccccc21 (stereo in doubt; 74) | 71 µmol/kg | – |
| CNC1CC(c2ccc(F)cc2)c2ccccc21 (stereo in doubt; 32) | > 144 µmol/kg | – |
| CN(C)C1CC(c2ccc(Cl)c(Cl)c2)c2ccccc21.Cl (configuration not stated) | – | IC50 [4]: 2.4 nM |
